ChEMBL document CHEMBL1221207, “Expanding the promiscuity of a natural-product glycosyltransferase by directed evolution” (Nat Chem Biol, 2007)
Positions count from the first letter of the chain named.

Assays:
[1] = biological target: T1, Oleandomycin glycosyltransferase (Streptomyces antibioticus) (UniProt Q53685); assay: Activity of Streptomyces antibioticus OleD […] mutant assessed as as rate of glucoside formation measured as nanomoles of product formed per minute per mg of enzyme
T1 sequence (whole entry): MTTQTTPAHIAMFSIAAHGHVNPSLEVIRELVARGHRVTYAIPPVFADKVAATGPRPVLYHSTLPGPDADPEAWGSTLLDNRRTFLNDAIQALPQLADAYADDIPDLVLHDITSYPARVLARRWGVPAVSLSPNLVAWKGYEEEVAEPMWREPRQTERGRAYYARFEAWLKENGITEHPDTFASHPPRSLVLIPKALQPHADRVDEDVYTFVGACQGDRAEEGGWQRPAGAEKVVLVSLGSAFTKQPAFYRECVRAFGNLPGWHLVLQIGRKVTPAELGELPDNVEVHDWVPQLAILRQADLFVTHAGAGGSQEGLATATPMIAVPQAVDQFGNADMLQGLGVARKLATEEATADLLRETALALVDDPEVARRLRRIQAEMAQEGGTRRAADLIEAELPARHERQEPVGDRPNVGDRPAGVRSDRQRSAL

[2] = tested on: T2, Oleandomycin glycosyltransferase (Streptomyces antibioticus), Q53685 [P67T,S132F,A242V]; assay: Activity of Streptomyces antibioticus OleD P67T/S132F/A242V mutant assessed as as rate of glucoside formation measured as nanomoles of product formed per minute per mg of enzyme
T2 sequence (whole entry): T1 sequence (whole entry) with P67T, S132F, A242V

[3] = tested on: T2, Oleandomycin glycosyltransferase (Streptomyces antibioticus), Q53685 [P67T,S132F,A242V]; assay: Activity of Streptomyces antibioticus OleD P67T/S132F/A242V mutant assessed as conversion rate of compound to produce glucoside 3 using NDP sugar UDP-glucose after 3 hrs by HPLC
In short: (§1)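 End-point donor-specificity assay with purified OleD enzyme. Percentage conversion was read after 3 h. Quenched reactions were run by reverse-phase C18 HPLC with a 10–90% CH3CN gradient in 0.1% formic acid/H2O over 20 min at 1 ml min–1, with detection at 254 nm. Products were identified by LC-MS, by comparison to standards where available, and by fluorescence.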

[4] = tested on: T3, Oleandomycin glycosyltransferase (Streptomyces antibioticus), Q53685 [P67T]; assay: Activity of Streptomyces antibioticus OleD P67T mutant assessed as conversion rate of compound to produce glucoside 3 using NDP sugar donor UDP-6-azido-glucose after 3 hrs by HPLC; in short: as §1
T3 sequence (whole entry): T1 sequence (whole entry) with P67T

Q: For `Cc1cc(=O)oc2cc(O)ccc12`, which Activity [1] is on record?
A: Its Activity is 6.3 nmol/min.

Q: What about the Activity [2] of the same compound?
A: Its Activity is 84 nmol/min.

Q: And the Activity [3]?
A: The Activity was 96.4%.

Q: And the Activity [4]?
A: Its Activity is 2%.
